In ChEMBL document CHEMBL5154639, “Anti-schistosomal activities of quinoxaline-containing compounds: From hit identification to lead optimisation” (Eur J Med Chem, 2021):
Active and inactive are the calls of the source.

Key:
Schistosoma mansoni [1] = assay: Antischistosomal activity against adult stage of Schistosoma mansoni assessed as cessation of worm motility at 6.25 to 12.5 uM measured after 72 hrs; assay type: functional, organism-based; conditions: dose 6.25-12.5 µM
How it was run: (§1)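 7-week adult worm pairs, 1–3 pairs per well in duplicate, in DMEM with 10% FCS, L-glutamine and antibiotics, incubated 72 h at 37°C, 5% CO2. Concentrations were 0.78–50 µM in 0.5% DMSO, with some titrations at 0.0095–10 or 0.0095–5 µM. Controls were 0.5% DMSO and praziquantel 10 µM. Motility was measured by digital image analysis, and eggs were collected, formalin-fixed and counted.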

Schistosoma mansoni [2] = assay: Antischistosomal activity against adult stage of Schistosoma mansoni assessed as cessation of worm motility at 0.0095 to 10 uM measured after 72 hrs; assay type: functional, organism-based; conditions: dose 0.0095-10 µM; how it was run: as §1
Schistosoma mansoni [3] = assay: Antischistosomal activity against adult stage of Schistosoma mansoni assessed as inhibition of oviposition at 0.0095 to 10 uM measured after 72 hrs; assay type: functional, organism-based; conditions: dose 0.0095-10 µM; how it was run: as §1
Schistosoma mansoni [4] = assay: Antischistosomal activity against adult stage of Schistosoma mansoni assessed as inhibition of oviposition at 0.0024 to 10 uM measured after 72 hrs; assay type: functional, organism-based; conditions: dose 0.0095-10 µM, in the assay text read “0.0095 to 10 uM” for “0.0024 to 10 uM”; how it was run: as §1
Schistosoma mansoni [5] = assay: Antischistosomal activity against adult stage of Schistosoma mansoni assessed as inhibition of in vitro laid eggs production at 12.5 uM measured after 72 hrs; assay type: functional, organism-based; how it was run: as §1
Schistosoma mansoni [6] = assay: Antischistosomal activity against adult stage of Schistosoma mansoni assessed as absence of body/gut movement, plate detachment and severe damage to the tegument at 25 to 50 uM measured after 72 hrs; assay type: functional, organism-based; conditions: dose 25-50 µM; how it was run: as §1
Schistosoma mansoni [7] = assay: Antischistosomal activity against Schistosoma mansoni Puerto-Rican schistosomula assessed as inhibition of parasite motility at 50 uM measured after 72 hrs; assay type: functional, organism-based
How it was run: (§2)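 Mechanically transformed schistosomula, 120 per well, incubated with compound at 37°C, 5% CO2 for 72 h, at single concentrations (10, 50 µM) or two-fold titrations (0.313–10 µM). Controls were auranofin 10 µM and 0.625% DMSO. Motility and phenotype were scored by automated high-content imaging, and EC50 was taken from two or three replicate titrations.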

Schistosoma mansoni [8] = assay: Antischistosomal activity against adult stage of Schistosoma mansoni assessed as cessation of worm motility at 3.15 uM measured after 72 hrs; assay type: functional; how it was run: as §1
Schistosoma japonicum [9] = assay: Antischistosomal activity against adult stage of Schistosoma japonicum assessed as inhibition of parasite motility at 100 nM measured after 24 to 72 hrs by microscopic method; assay type: functional, organism-based; conditions: time 24-72 hrs
How it was run: (§3)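 Adult males (Egyptian isolate for S. haematobium, hamster-derived; Philippine isolate for S. japonicum, mouse-derived), about 5 per well in Basch 169 medium with antibiotics and 4% FBS, acclimated overnight at 37°C, 5% CO2. Compound added at 100 nM final in DMSO. Shape, density and motility scored by microscope with constrained descriptors at 5, 24, 48 and 72 h. Triplicate, sometimes duplicate.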

Schistosoma haematobium = assay: Antischistosomal activity against Schistosoma haematobium assessed as inhibition of parasite movement at 100 nM measured after 24 to 72 hrs by microscopic method; assay type: functional, organism-based; conditions: time 24-72 hrs; how it was run: as §3
Schistosoma japonicum [10] = assay: Antischistosomal activity against adult stage of Schistosoma japonicum assessed as parasite death at 100 nM measured after 72 hrs by microscopic method; assay type: functional, organism-based; how it was run: as §3
[11] = Genotoxicity against human TK6 cells assessed as […] in micronuclei formation at 0.5 to 2 uM measured after 24 hrs; assay type: toxicity, cell-based; conditions: tk6, 24 h, dose 0.5-2 µM
How it was run: (§4)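 TK6 cells, about 2×10^5/ml in RPMI with 10% horse serum, treated 24 h without recovery at 0.5, 2 and 4 µM. Controls were 1% DMSO, MMS 45.4 µM and carbendazim 8.4 µM. Cells were fixed, permeabilized and stained for γH2AX, p53 and DRAQ5, then imaged by flow cytometry. Micronuclei were scored by neural network as %MNi in mononucleated cells. Biomarkers were expressed as fold change, with 1.5-fold as cut-off. Three experiments.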

TK6 [12] = assay: Induction of cell cycle arrest in human TK6 cells assessed as accumulation of cells at G2/M phase at 2 to 4 uM; assay type: toxicity, cell-based; conditions: tk6, 4 µM, dose 2-4 µM
[13] = Genotoxicity against human TK6 cells assessed as induction of DNA damage by measuring gammaH2AX level at 0.5 to 4 uM measured after 24 hrs; assay type: toxicity, cell-based; conditions: tk6, 24 h, dose 0.5-4 µM; how it was run: as §4
[14] = Genotoxicity against human TK6 cells assessed as induction of DNA damage by measuring nuclear p53 content at 0.5 to 4 uM measured after 24 hrs; assay type: toxicity, cell-based; conditions: tk6, 24 h, dose 0.5-4 µM; how it was run: as §4
Schistosoma mansoni [15] = assay: Antischistosomal activity against juvenile stage of Schistosoma mansoni assessed as parasite death at 1.25 to 10 uM measured after 72 hrs by PI staining based analysis; assay type: functional, organism-based; conditions: dose 1.25-10 µM
How it was run: (§5)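 Juvenile worms, 20–25 per well, exposed to 10–0.156 µM for 72 h at 37°C, 5% CO2. Controls were 1.25% DMSO, and PZQ and AUR at 15 µM. Motility and phenotype were scored on an adapted WHO-TDR 0–4 scale. Viability was measured by 15 min staining with 2 µg/ml propidium iodide, imaged, and reported as the percentage of PI-positive worms per well.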

Schistosoma mansoni [16] = assay: Antischistosomal activity against Schistosoma mansoni assessed as parasite death at 10 to 50 uM measured after 48 hrs; assay type: functional, organism-based; conditions: dose 10-50 µM
How it was run: (§6)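 Miracidia hatched from eggs by light exposure in artificial river water, then washed in CBSS. Set up in CBSS with compound, usually 0.5, 2, 5, 10 and 50 µM, in duplicate, with 1% DMSO as negative control. After 48 h at 26°C, dead, fully transformed and partially transformed larvae were counted.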

Schistosoma mansoni [17] = assay: Antischistosomal activity against Schistosoma mansoni assessed as inhibition of miracidial to sporocyst transformation measured after 48 hrs; assay type: functional, organism-based; conditions: dose 0.5-5 µM, DDE = dose-dependent effect; how it was run: as §6
Schistosoma mansoni [18] = assay: Antischistosomal activity against juvenile stage of Schistosoma mansoni assessed as increased granularity with reduced movement at 0.156 uM measured after 72 hrs by PI staining based analysis; assay type: functional, organism-based; how it was run: as §5
[19] = Genotoxicity against human TK6 cells assessed as […] in micronuclei formation at 4 uM measured after 24 hrs; assay type: toxicity, cell-based; conditions: tk6, 24 h; how it was run: as §4
TK6 [20] = assay: Cytotoxicity against human TK6 cells assessed as increase in mitotic arrest at 4 uM measured after 24 hrs; assay type: toxicity, cell-based; conditions: tk6, 24 h
[21] = Drug uptake in cytoplasm of human TK6 cells by fluorescence based analysis; assay type: ADME, subcellular
How it was run: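 Compound autofluorescence was recorded alongside γH2AX and p53 during imaging flow cytometry of TK6 cells treated for 24 h at 0.5–4 µM and fixed with lysis solution.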

Schistosoma japonicum [22] = assay: Antischistosomal activity against adult stage of Schistosoma japonicum assessed as inhibition of parasite motility at 100 nM measured after 48 hrs by microscopic method; assay type: functional, organism-based; how it was run: as §3
Schistosoma mansoni [23] = assay: Antischistosomal activity against Schistosoma mansoni Puerto-Rican schistosomula assessed as inhibition of parasite motility measured after 72 hrs; assay type: functional, organism-based; how it was run: as §2
Schistosoma mansoni [24] = assay: Antischistosomal activity against Schistosoma mansoni Puerto-Rican schistosomula assessed as phenotypic changes measured after 72 hrs; assay type: functional, organism-based; how it was run: as §2
Schistosoma mansoni [25] = assay: Antischistosomal activity against adult stage of Schistosoma mansoni assessed as inhibition of parasite motility measured after 72 hrs; assay type: functional, organism-based; how it was run: as §1
[26] = Cytotoxicity against human HepG2 cells assessed as reduction in cell viability incubated for 24 hrs by MTT assay; assay type: toxicity, cell-based
How it was run: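 HepG2 seeded at 2×10^4 cells/well, then after 24 h exposed to 1–200 µM (seven concentrations) for 24 h at 37°C. Controls were 1.25% DMSO and 1% Triton X-100. MTT absorbance was read at 570 nm. Triplicates in three experiments; CC50 by non-linear regression of normalized log-dose curves.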

[27] = Cytotoxicity against human HepG2 cells assessed as reduction in cell viability incubated for 72 hrs by MTT assay; assay type: toxicity, cell-based
[28] = Selectivity index, ratio of CC50 for human HepG2 cells measured after 72 hrs to EC50 for antischistosomal activity against Schistosoma mansoni Puerto-Rican schistosomula measured after 72 hrs; assay type: toxicity; conditions: read-out: Ratio CC50/EC50
[29] = Selectivity index, ratio of CC50 for human HepG2 cells measured after 72 hrs to EC50 for antischistosomal activity against adult stage of Schistosoma mansoni measured after 72 hrs; assay type: toxicity; conditions: read-out: Ratio CC50/EC50

## Cc1ccc(Nc2nc3ccccc3nc2Nc2ccc(C)c(C)c2)cc1C
Schistosoma mansoni [1]
  Activity: Active

## O=C(C1CCCCC1)N1CC(=O)N2CCc3ccccc3C2C1 (stereo not drawn)
Schistosoma mansoni [2]
  Activity: Active
Schistosoma mansoni [3]
  Activity: Active
Schistosoma mansoni [4]
  Activity: Active

## c1ccc(/N=c2\sc3ccccc3s\c2=N\c2ccccc2)cc1
Schistosoma mansoni [5]
  Activity: Active
Schistosoma mansoni [6]
  Activity: Active

## Clc1ccc(Nc2nc3ccc(N4CCCC4)cc3nc2Nc2ccc(Cl)c(Cl)c2)cc1Cl
Schistosoma mansoni [7]
  Activity: Active

## O=[N+]([O-])c1ccc2nc(Nc3ccccc3)c(Nc3ccccc3)nc2c1
Schistosoma mansoni [1]
  Activity: Active
Schistosoma mansoni [8]
  Activity: 100%

## O=[N+]([O-])c1ccc2nc(Nc3ccc(C(F)(F)F)cc3)c(Nc3ccc(C(F)(F)F)cc3)nc2c1
Schistosoma japonicum [9]
  Activity: Active
Schistosoma haematobium
  Activity: Active
Schistosoma japonicum [10]
  Activity: Active

## O=[N+]([O-])c1ccc2nc(Nc3ccc(Cl)c(Cl)c3)c(Nc3ccc(Cl)c(Cl)c3)nc2c1
Schistosoma mansoni [1]
  Activity: Active
Schistosoma mansoni [2]
  Activity: Active
[11]
  Activity: Non-Toxic
TK6 [12]
  Activity: Toxic
[13]
  Activity: Non-Toxic
[14]
  Activity: Non-Toxic
Schistosoma mansoni [15]
  Activity: Active
Schistosoma mansoni [3]
  Activity: Active
Schistosoma mansoni [16]
  Activity: Active
Schistosoma mansoni [17]
  Activity: Dde
Schistosoma mansoni [18]
  Activity: Active
[19]
  Activity: Toxic
TK6 [20]
  Activity: Toxic
[21]
  Drug uptake: Active
Schistosoma mansoni [4]
  Activity: Active
Schistosoma japonicum [22]
  Activity: Active

## O=[N+]([O-])c1ccc2nc(Nc3cc(F)cc(C(F)(F)F)c3)c(Nc3cc(F)cc(C(F)(F)F)c3)nc2c1
Schistosoma mansoni [4]
  Activity: Active

## O=[N+]([O-])c1ccc2nc(Nc3cc(C(F)(F)F)ccc3F)c(Nc3cc(C(F)(F)F)ccc3F)nc2c1
Schistosoma japonicum [9]
  Activity: Active
Schistosoma haematobium
  Activity: Active
Schistosoma mansoni [4]
  Activity: Active
Schistosoma japonicum [10]
  Activity: Active

## O=[N+]([O-])c1ccc2nc(Nc3ccc(Cl)cc3)c(Nc3ccc(Cl)cc3)nc2c1
Schistosoma japonicum [22]
  Activity: Active

## FC(F)(F)c1cccc(Nc2nc3ccccc3nc2Nc2cccc(C(F)(F)F)c2)c1
Schistosoma mansoni [1]
  Activity: Active
Schistosoma mansoni [8]
  Activity: 100%

## COC(=O)c1ccc(Nc2nc3ccc([N+](=O)[O-])cc3nc2Nc2ccc(C(=O)OC)cc2)cc1
Schistosoma mansoni [1]
  Activity: Active

## O=[N+]([O-])c1ccc2nc(Nc3cccc(C(F)(F)F)c3)c(Nc3cccc(C(F)(F)F)c3)nc2c1
Schistosoma haematobium
  Activity: Active
Schistosoma japonicum [22]
  Activity: Active

## O=[N+]([O-])c1ccc2nc(Nc3cccc(Cl)c3)c(Nc3cccc(Cl)c3)nc2c1
Schistosoma japonicum [22]
  Activity: Active

## Brc1ccc(Nc2nc3ccccc3nc2Nc2ccc(Br)cc2)cc1
Schistosoma mansoni [23]
  EC50: 1.21 µM
Schistosoma mansoni [24]
  EC50: 3.67 µM
Schistosoma mansoni [25]
  EC50: 0.162 µM
[26]
  CC50 at 24 h: 7.12 µM
[27]
  CC50 at 72 h: 4.64 µM
[28]
  selectivity ratio at 72 h: 1.9
[29]
  selectivity ratio at 72 h: 28.6

## Cc1cccc(Nc2nc3ccc([N+](=O)[O-])cc3nc2Nc2cccc(C)c2)c1
Schistosoma mansoni [1]
  Activity: Active
